This is an account of results in ChEMBL document CHEMBL1157478, “Pyrrolo[2,1-c][1,4]benzodiazepine-beta-glucuronide prodrugs with a potential for selective therapy of solid tumors by PMT and ADEPT strategies” (Bioorg Med Chem Lett, 2008).

Active and inactive are the calls of the source. No cut-off for these calls is given here.

The subject of assay [1] is HT-29. The experiment in a line: Cytotoxicity against human HT29 cells by MTT assay. The class given is functional, cell-based.
The subject of assay [2] is HT-29. The experiment in a line: Induction of cell shrinkage in human HT29 cells after 2 hrs. The class given is functional, cell-based. The procedure, abridged:
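HT-29 adenocarcinoma cells were incubated 2 h with compound alone. Morphology (shrinkage) was examined under the microscope against untreated control cells.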

Assay [3] concerns HT-29. The experiment in a line: Activation factor, ratio of IC50 for human HT29 cells to IC50 for human HT29 cells in presence of beta-glucuronidase. The class given is functional.
For assay [4], the system named is HT-29. The experiment in a line: Cytotoxicity against human HT29 cells in presence of beta-glucuronidase by MTT assay. The assay is classed as functional, cell-based. For orientation: Tetrazolium assays rely on reduction of a dye to a coloured formazan, in cell work by metabolically active cells.
For assay [5], the system named is HT-29. The experiment in a line: Induction of cell shrinkage in human HT29 cells after 2 hrs in presence of beta-glucuronidase. The class given is functional, cell-based. The method, boiled down: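 HT-29 adenocarcinoma cells were incubated 2 h with compound plus the enzyme beta-glucuronidase. Shrinkage was scored by microscopic examination of cell morphology against untreated control cells.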

For the compound `COc1cc2c(cc1OCCCCCOc1cc3c(cc1OC)C(=O)N1CCC[C@H]1C(=O)N3)N=C[C@@H]1CCCN1C2=O`, in assay [1], the IC50 was 8.12 µmol.

Take `COc1cc2c(cc1O)N=C[C@@H]1CCCN1C2=O`: the outcome in assay [2] was Active. The compound further had an IC50 in assay [1] of 30.19 µmol.

With `COc1cc2c(cc1OCCCCCOc1cc3c(cc1OC)C(=O)N1CCC[C@H]1C(O)N3C(=O)OCc1ccc(O[C@@H]3O[C@H](C(=O)O)[C@@H](O)[C@H](O)[C@H]3O)c([N+](=O)[O-])c1)NC(=O)[C@@H]1CCCN1C2=O` (stereo partly specified), the “Ratio IC50” value in assay [3] was 208.85. In addition, the IC50 in assay [4] came out at 12.88 µmol; in assay [1] it was 2690 µmol.

Consider `COc1cc2c(cc1OCc1ccccc1)N(C(=O)OCc1ccc(O[C@@H]3O[C@H](C(=O)O)[C@@H](O)[C@H](O)[C@H]3O)c([N+](=O)[O-])c1)C(O)[C@@H]1CCCN1C2=O` (stereo partly specified), for which the “Ratio IC50” value in assay [3] was 126.67. In addition, in assay [2], the result was inactive. The IC50 in assay [4] was found to be 41.68 µmol; in assay [1], 5280 µmol. In assay [5], the outcome was Active.
